Hits are enriched below; roughly 2.5% of the tested compounds scored in any of these assays.
HTR2A ag – mouse HTR2A agonism via beta-arrestin recruitment | CHO-K1 mHTR2A beta-arrestin complementation, luminescence; percent of 30 µM serotonin response | activation, % at 7.6 µM | 0.66% of 360,000 active | AID 624169;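 active = activation above a run cutoff, the mean activation of all tested compounds plus 3 SD, cut at about 14% in these data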;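 note: 0% = plate median of compound wells and 100% = 30 µM serotonin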
Target sequence (P35363 whole entry, looked up): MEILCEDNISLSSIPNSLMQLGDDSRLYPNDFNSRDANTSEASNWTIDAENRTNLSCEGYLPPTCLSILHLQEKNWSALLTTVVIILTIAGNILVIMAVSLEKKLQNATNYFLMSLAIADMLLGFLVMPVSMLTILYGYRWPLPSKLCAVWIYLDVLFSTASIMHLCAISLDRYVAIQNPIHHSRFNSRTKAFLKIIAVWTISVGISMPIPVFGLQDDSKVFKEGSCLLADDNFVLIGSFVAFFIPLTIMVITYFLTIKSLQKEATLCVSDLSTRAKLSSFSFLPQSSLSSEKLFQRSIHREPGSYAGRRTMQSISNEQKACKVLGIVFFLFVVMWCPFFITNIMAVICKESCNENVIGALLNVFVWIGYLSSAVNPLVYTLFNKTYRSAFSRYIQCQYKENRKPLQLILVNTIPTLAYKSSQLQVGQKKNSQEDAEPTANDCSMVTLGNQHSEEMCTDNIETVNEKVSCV
IMP-1 inh-1 – inhibitors of Pseudomonas aeruginosa IMP-1 metallo-beta-lactamase; AID 1556; 0.45% of 290,000 active; inhibition, % at 5.6 µM; purified IMP-1, nitrocefin hydrolysis, epi-absorbance fluorescence;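 active = inhibition above the mean plus 3 SD of all compounds in the same screening run, cut at about 4.5% in these data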;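 note: 0% = IMP-1 with DMSO and 100% = DMSO wells lacking enzyme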
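System: purified recombinant IMP-1 beta-lactamase. Medium: Zinc- and detergent-supplemented HEPES buffer, pH 7.1. Compound: one 5.6 µM dose […]. Schedule: 15 min preincubation plus 25 min reaction at 25 °C. Technique: Epi-absorbance fluorescence, 480 nm excitation, 530 nm emission.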
dFosB act – enhances mouse delta FosB homodimer DNA binding; purified delta FosB, TAMRA-CDK5 oligo fluorescence polarization; percent of positive-control signal above neutral wells; activation, % at 25 µM; 0.99% of 340,000 active; AID 493131;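 active = mean activation above about 17%, with every replicate also reaching it, limit read from the data, passing the limit was not always enough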
VIM-2 inh – inhibitors of Pseudomonas aeruginosa VIM-2 metallo-beta-lactamase; 0.89% of 290,000 active; inhibition, % at 5.6 µM; AID 1527; purified VIM-2, nitrocefin hydrolysis, epi-absorbance fluorescence;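 active = inhibition above the mean of all tested compounds plus 3 SD, cutoff set per screening run, cut at about 7.5% in these data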;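 note: red hydrolysis product quenches plate fluorescence so inhibitors raise well fluorescence; 0% = enzyme with DMSO and 100% = DMSO without enzyme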
IMP-1 inh-2 – selectivity counter-screen for VIM-2 inhibitors: IMP-1 metallo-beta-lactamase inhibitors | shares compounds with VIM-2 inh | purified IMP-1, nitrocefin hydrolysis, epi-absorbance fluorescence | inhibition, % at 5.6 µM | 1,300 tested, under 10 active; call rule not given here;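 note: 0% = enzyme with vehicle and 100% = vehicle without enzyme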
VIM-2 FRET inh – counter-screen for VIM-2 inhibitors: epi-absorbance artifacts via FRET. shares compounds with VIM-2 inh. AID 1857. purified VIM-2, CCF2 FRET substrate hydrolysis. inhibition, % at 5.6 µM. 23% of 1,300 active;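 active = inhibition above the mean of all tested compounds plus 3 SD, cut at about 19% in these data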;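 note: 0% = VIM-2 plus DMSO and 100% = no enzyme wells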
TEM-1 counter – TEM-1 inhibition, counter-screen for VIM-2 inhibitors | shares compounds with VIM-2 inh | Purified TEM-1, nitrocefin hydrolysis, epi-absorbance fluorescence | inhibition, % at 5.6 µM | 3% of 1,300 active | AID 1866;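 active = inhibition above that campaign's mean inhibition plus 3 SD, cut at about 0.46% in these data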;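 note: 0% = TEM-1 with DMSO and 100% = TEM-1 with 100 µM potassium clavulanate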
Target sequence (P62593 whole entry, looked up): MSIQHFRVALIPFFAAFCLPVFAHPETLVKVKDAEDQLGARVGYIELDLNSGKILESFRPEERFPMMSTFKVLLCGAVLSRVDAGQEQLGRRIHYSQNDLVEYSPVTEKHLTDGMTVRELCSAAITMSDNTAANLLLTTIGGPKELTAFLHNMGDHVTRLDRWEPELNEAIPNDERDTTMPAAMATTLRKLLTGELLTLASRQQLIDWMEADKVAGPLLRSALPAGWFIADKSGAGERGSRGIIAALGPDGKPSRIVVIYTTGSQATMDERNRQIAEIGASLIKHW
VIM-2 confirm 2 – confirmation of P. aeruginosa VIM-2 metallo-beta-lactamase inhibitors; purified VIM-2, nitrocefin hydrolysis, epi-absorbance; AID 2187; 96% of 1,300 active; shares compounds with VIM-2 inh; inhibition, % at 5.6 µM;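 active = inhibition of the VIM-2 beta-lactamase enzyme above about 11% from the earlier first-round screen, limit read from the data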;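 note: 0% = VIM-2 with DMSO and 100% = buffer wells without enzyme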
An asterisk follows results filed as active; . = no result shown.

SMILES	HTR2A ag	IMP-1 inh-1	dFosB act	VIM-2 inh	IMP-1 inh-2	VIM-2 FRET inh	TEM-1 counter	VIM-2 confirm 2
COc1ccc(OC)c(Nc2c3c(nc4ccccc24)CCC3)c1	-5.5	-0.9	1.9	12.7*	-2.8	-4.9	-5.1	19.9*
COc1ccccc1C(=O)Nc1ccc(S(=O)(=O)N2CCN(C)CC2)cc1	-0.4	.	-14.3	.	.	.	.	.
CCC1Oc2ccc(C)cc2N(CC(=O)NCCN2CCOCC2)C1=O (stereo not drawn)	12.1	-3.0	2.5	-4.1	.	.	.	.
O=C(NC(=S)Nc1ccccc1N1CCCC1)c1ccccc1Br	4.4	-3.0	-17.7	17.2*	-2.5	3.7	-8.2	2.1
O=C(CN1C(=O)NC2(CCCc3ccccc32)C1=O)c1ccc(F)c(F)c1 (stereo not drawn)	-0.1	.	-9.0	.	.	.	.	.
O=C(OCC(=O)N1CCOCC1)c1ccccc1OCc1ccccc1	-7.3	.	-2.5	.	.	.	.	.
O=C(CNCc1ccccc1)NCCCN1CCCC1=O	0.9	-1.8	-11.9	-1.6	.	.	.	.
O=C(COc1cc2oc(=O)c3c(c2cc1Cl)CCC3)NCc1ccncc1	2.9	-2.9	-16.4	27.8*	-2.8	-3.8	-2.6	34.9*
O=C(C[n+]1ccccc1)N/N=C/c1ccccc1C(F)(F)F	-6.1	-2.6	-0.7	-0.7	.	.	.	.
S=c1[nH]nc(-c2ccc3ncccc3c2)n1-c1ccc2c(c1)OCCO2	-2.3	-0.5	-1.3	26.5*	-2.3	51.8*	-5.7	33.2*
CCN(CC)CCCNC(=O)c1cc2c(=O)n(CC)c3ccccc3c2s1	-8.1	-1.6	-48.1	14.1*	-1.9	0.8	-5.3	20.9*
Cn1nc(C(=O)Nc2cccc(C(=O)NC3CC3)c2)c2ccccc2c1=O	-0.5	.	-22.1	.	.	.	.	.
Cc1nn2c(N3CCN(CCO)CC3)c3c(nc2c1-c1ccccc1)CCCC3	-7.8	-3.5	4.1	37.4*	-3.5	-3.7	-6.7	59.5*
COc1ccc(OC(=O)N(C)C[C@@H]2OCc3cn(nn3)CCCC(=O)N([C@@H](C)CO)C[C@H]2C)cc1	-1.2	.	.	.	.	.	.	.
O=c1c2ccccc2cnn1Cc1n[nH]c(=S)n1C1CC2CCC1C2 (stereo not drawn)	6.9	-3.6	-6.0	15.0*	-2.7	37.8*	-6.5	21.1*
COc1ccccc1NC(=O)CCCC(=O)OCC(=O)c1ccc(F)cc1	-0.4	-1.2	2.7	-1.2	.	.	.	.
CCOC(=O)C1=CCN(S(=O)(=O)c2ccccc2Br)C1c1cccc(C)c1 (stereo not drawn)	-0.1	.	.	.	.	.	.	.
Cc1ccc(-n2ncc3c(=O)[nH]c(SCC(=O)N4CC(=O)Nc5ccccc54)nc32)cc1	-1.7	.	-9.5	.	.	.	.	.
CCOC(=O)N1CCN(C2=C(NS(=O)(=O)c3ccc(Br)cc3)C(=O)c3ccccc3C2=O)CC1	2.4	.	.	.	.	.	.	.
Cc1cc(-c2ccc(/C=N/n3cnnc3)o2)ccc1Cl	-6.9	-2.2	-7.9	13.9*	-2.0	-8.6	-1.9	37.1*
COCCn1c(SCC(=O)NC2CCCC(C)C2C)nc2ccccc2c1=O (stereo not drawn)	-3.5	.	-0.7	.	.	.	.	.
CN(C)S(=O)(=O)c1cccc(NC(=S)N/N=C/C(c2ccccc2)c2ccccc2)c1	-4.5	-5.7	-13.1	20.5*	-3.4	35.0*	-7.5	22.8*
Cc1cccc(/C=C/C(=O)c2ccc(NC3=NCCCS3)cc2)c1	-9.4	-1.4	12.6	-0.9	.	.	.	.
Cc1ccc(S(=O)(=O)c2cn(C)c3cc(N4CCN(C)CC4)c(F)cc3c2=O)cc1	9.4	-6.2	0.7	3.0	.	.	.	.
C/C(=N\NC(=O)CSCc1ccc(Cl)cc1)c1ccc(NC(=O)c2ccccc2)cc1	-1.6	-2.6	-8.9	-3.8	.	.	.	.
SMILES	HTR2A ag	IMP-1 inh-1	dFosB act	VIM-2 inh	IMP-1 inh-2	VIM-2 FRET inh	TEM-1 counter	VIM-2 confirm 2
CCCCn1c2ccccc2c2nnc(SCCN3CCCCC3)nc21	-11.5	-3.2	-4.9	12.8*	-2.7	-6.0	-6.8	19.4*
CCc1cc(C(=O)N2CCN(c3ccccc3OC)CC2)sc1C	-2.1	-5.6	-7.0	0.0	.	.	.	.
CCN(CC)C(=O)Cn1cc(C(=O)C(=O)N2CCN(c3ccccc3)CC2)c2ccccc21	8.8	-0.5	-1.6	2.6	.	.	.	.
CC(/C=N/NC(=S)Nc1cccc(S(=O)(=O)N(C)C)c1)c1ccccc1 (stereo not drawn)	-1.8	-3.6	-8.5	46.2*	-2.5	67.2*	-3.1	51.9*
CCCCOC(=O)c1cc(-c2ccc(/C=N/n3cnnc3)o2)ccc1Cl	-6.9	-1.6	-11.2	21.6*	-0.1	-5.2	-5.7	54.0*
NS(=O)(=O)c1ccc(CCNC(=O)COc2ccc3c4c(c(=O)oc3c2)CCC4)cc1	2.0	-3.4	-10.4	18.8*	-3.2	-3.9	-7.6	27.5*
CSc1nnc2c(n1)OC(C)N(C(=O)c1ccccc1)c1ccccc1-2 (stereo not drawn)	-1.6	-5.0	3.0	-1.6	.	.	.	.
O=C(COc1cc(Cl)c(Cl)cc1Cl)Nc1ccncc1	7.5	-3.2	4.7	-1.8	.	.	.	.
O=C(NC(=S)Nc1ccccc1N1CCCC1)c1ccco1	-3.2	-1.8	-3.9	12.4*	-3.1	36.3*	-6.9	19.3*
CCCc1cc(N2CCN(C(=O)c3ccco3)CC2)n2c(nc3ccccc32)c1C#N	-2.2	1.2	-7.3	14.3*	-3.4	-10.3	-4.9	28.4*
O=C(O)c1[nH]c2ccc(Cl)cc2c1CCN1C(=O)c2ccccc2C1=O	0.2	-1.3	-0.1	65.4*	-1.4	79.3*	-2.0	74.0*
O=Cc1c(NCc2ccc(Cl)cc2)c2ccccc2[nH]c1=O	4.3	-4.2	-12.1	14.2*	-2.5	37.9*	-6.0	23.8*
Oc1ccc(-c2n[nH]c(=S)n2-c2ccc3c(c2)OCCO3)cc1	-0.6	-1.4	-0.9	13.9*	-2.2	32.6*	-7.6	20.1*
CCc1ccc(Nc2nnc(SCC(=O)Nc3cccnc3Cl)s2)cc1	-4.0	-3.1	-7.0	-2.4	.	.	.	.
Cc1ccc(-c2nn3cnnc3c3ccccc23)cc1C	-2.3	-1.2	-25.1	23.5*	0.2	5.5	1.6*	39.0*
CCc1nnc2c(N(C)C)nc3ccccc3n12	-0.5	-0.5	-1.5	16.3*	-3.0	-1.7	-6.5	31.2*
CCOC(=O)c1c(C)n(C)c2ccc(OCC(O)CN3CCN(C)CC3)cc12 (stereo not drawn)	-9.2	3.0	3.0	69.1*	-2.9	4.1	-6.0	74.6*
COc1cc(NC(C)CCCNC(C)C)c2ncccc2c1OC (stereo not drawn)	-1.5	.	-8.4	.	.	.	.	.
CCn1c(=O)c2cc(C(=O)Nc3ccc(OC)cc3OC)sc2c2ccccc21	4.8	-1.2	-9.9	0.1	.	.	.	.
Cc1nnc2c3ccccc3c(-c3cccs3)nn12	-8.2	-2.3	-38.8	28.4*	-3.4	1.0	-5.2	39.7*

Screens from PubChem.
